pIC50: −log10 of the molar value. Converted amounts (≈) assume the structure as drawn.
Assays:
[1] = system: Streptococcus pneumoniae; assay: Antibacterial activity against Penicillin-resistant Streptococcus pneumoniae after 24 hrs by microdilution method; type: functional
[2] = system: Enterococcus faecalis; assay: Antibacterial activity against vancomycin-resistant Enterococcus faecalis after 24 hrs by microdilution method; type: functional
[3] = system: Enterococcus faecium; assay: Antibacterial activity against vancomycin-resistant Enterococcus faecium after 24 hrs by microdilution method; type: functional
[4] = system: Staphylococcus aureus; assay: Antibacterial activity against methicillin-resistant Staphylococcus aureus after 24 hrs by microdilution method; type: functional
[5] = system: Escherichia coli; assay: Antibacterial activity against Escherichia coli after 24 hrs by microdilution method; type: functional
[6] = system: Pseudomonas aeruginosa; assay: Antibacterial activity against Pseudomonas aeruginosa after 24 hrs by microdilution method; type: functional
[7] = target: T1, Peptide deformylase (Staphylococcus aureus) (UniProt P68826); assay: Inhibition of Staphylococcus aureus PDF using formyl-methionine-alanine-serine as substrate assessed as increase in NADH levels at 10 nM by microtiter ELISA
T1 sequence (whole entry): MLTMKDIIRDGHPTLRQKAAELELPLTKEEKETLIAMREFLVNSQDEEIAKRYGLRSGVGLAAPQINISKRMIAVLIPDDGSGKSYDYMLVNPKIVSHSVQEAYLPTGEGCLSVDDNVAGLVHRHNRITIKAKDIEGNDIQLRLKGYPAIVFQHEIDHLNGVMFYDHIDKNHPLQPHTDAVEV

[8] = target: T2, Peptide deformylase (Staphylococcus aureus, UniProt P68826); assay: Inhibition of Staphylococcus aureus PDF using formyl-methionine-alanine-serine as substrate assessed as increase in NADH levels by microtiter ELISA
T2 sequence (P68826 whole entry): T1 sequence (whole entry)

[9] = target: T1, Peptide deformylase (Staphylococcus aureus); assay: Inhibition of Staphylococcus aureus PDF using formyl-methionine-alanine-serine as substrate assessed as increase in NADH levels at 100 nM by microtiter ELISA
[10] = target: T1, Peptide deformylase (Staphylococcus aureus); assay: Inhibition of Staphylococcus aureus PDF using formyl-methionine-alanine-serine as substrate assessed as increase in NADH levels at 30 nM by microtiter ELISA
[11] = Tmax in iv/po dosed mouse plasma by LC-MS/MS analysis; type: ADME, organism-based
In short: (§1)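 Mice, n = 3–5 per group, given the compound intravenously and orally. Plasma pharmacokinetic parameters were derived: total plasma clearance, steady-state volume of distribution, apparent terminal elimination half-life, Tmax after oral dosing, and absolute oral bioavailability (%F).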

[12] = Volume of distribution at steady state in iv/po dosed mouse plasma by LC-MS/MS analysis; type: ADME, organism-based; conditions: read-out: Vdss; in short: as §1
[13] = Apparent oral bioavailability in mouse plasma by LC-MS/MS analysis; type: ADME, organism-based; in short: as §1
[14] = target: T1, Peptide deformylase (Staphylococcus aureus); assay: Inhibition of Staphylococcus aureus PDF using formyl-methionine-alanine-serine as substrate assessed as increase in NADH levels at 3 nM by microtiter ELISA
[15] = Apparent terminal half life in iv/po dosed mouse plasma by LC-MS/MS analysis; type: ADME, organism-based; conditions: read-out: betat1/2(app) (converted); in short: as §1
[16] = Plasma clearance in iv/po dosed mouse by LC-MS/MS analysis; type: ADME, organism-based; in short: as §1

| SMILES | MIC [1] [µg/mL] | MIC [2] [µg/mL] | MIC [3] [µg/mL] | MIC [4] [µg/mL] | MIC [5] [µg/mL] | MIC [6] [µg/mL] | further results |
| --- | --- | --- | --- | --- | --- | --- | --- |
| CC(C)(C)[C@H](NC(=O)[C@H](CC1CCCC1)CN(O)C=O)C(=O)N1CCC(NCc2ccc(O)c(O)c2)CC1 | 12.5 (≈ 23.5 µM) | > 50 | > 50 | > 50 | – | – | – |
| CC(C)(C)[C@H](NC(=O)[C@H](CC1CCCC1)CN(O)C=O)C(=O)N1CCC(Nc2ccccc2)CC1 | 0.8 (≈ 1.64 µM) | 3.1 (≈ 6.37 µM) | 0.8 (≈ 1.64 µM) | 6.3 (≈ 12.9 µM) | > 50 | > 50 | – |
| CC(C)(C)[C@H](NC(=O)[C@H](CC1CCCC1)CN(O)C=O)C(=O)N1CCC(NCc2ccc3c(c2)OCO3)CC1 | 1.6 (≈ 2.94 µM) | 3.1 (≈ 5.69 µM) | 0.8 (≈ 1.47 µM) | 6.3 (≈ 11.6 µM) | > 50 | > 50 | – |
| CC(C)(C)[C@H](NC(=O)[C@H](CC1CCCC1)CN(O)C=O)C(=O)N1CCC(NCc2ccco2)CC1 | 1.6 (≈ 3.26 µM) | 25 (≈ 51 µM) | 50 (≈ 102 µM) | 50 (≈ 102 µM) | > 50 | > 50 | – |
| CC(C)(C)[C@H](NC(=O)[C@H](CC1CCCC1)CN(O)C=O)C(=O)N1CCN(Cc2ccc3c(c2)OCO3)CC1 | – | – | – | – | – | – | inhibition [7]: 1%; pIC50 [8]: 7.52; inhibition [9]: 72%; inhibition [10]: 34% |
| COc1ccc(CNC2CCN(C(=O)[C@@H](NC(=O)[C@H](CC3CCCC3)CN(O)C=O)C(C)(C)C)CC2)cc1 | 0.8 (≈ 1.51 µM) | 6.3 (≈ 11.9 µM) | 1.6 (≈ 3.01 µM) | 12.5 (≈ 23.6 µM) | – | – | – |
| COc1ccc(CNC2CCN(C(=O)[C@@H](NC(=O)[C@H](CC3CCCC3)CN(O)C=O)C(C)(C)C)CC2)c(OC)c1 | 0.8 (≈ 1.43 µM) | 6.3 (≈ 11.2 µM) | 3.1 (≈ 5.53 µM) | 25 (≈ 44.6 µM) | – | – | – |
| CC(C)(C)[C@H](NC(=O)[C@H](CC1CCCC1)CN(O)C=O)C(=O)N1CCC(Nc2ccc3cn[nH]c3c2)CC1 | 0.4 (≈ 0.759 µM) | 6.3 (≈ 12 µM) | 1.6 (≈ 3.04 µM) | 12.5 (≈ 23.7 µM) | > 50 | > 50 | – |
| CC(C)(C)[C@H](NC(=O)[C@H](CC1CCCC1)CN(O)C=O)C(=O)N1CCC(NCc2ccc[nH]2)CC1 | 6.3 (≈ 12.9 µM) | > 50 | > 50 | > 50 | > 50 | > 50 | – |
| CC(C)(C)[C@H](NC(=O)[C@H](CC1CCCC1)CN(O)C=O)C(=O)N1CCC(NCc2ccccn2)CC1 | 1.6 (≈ 3.19 µM) | 12.5 (≈ 24.9 µM) | 12.5 (≈ 24.9 µM) | 25 (≈ 49.8 µM) | > 50 | > 50 | – |
| CC(C)(C)[C@H](NC(=O)[C@H](CC1CCCC1)CN(O)C=O)C(=O)N1CCC(NCc2ccc(O)cc2)CC1 | 3.1 (≈ 6 µM) | > 50 | 50 (≈ 96.8 µM) | > 50 | – | – | – |
| CC(C)(C)[C@H](NC(=O)[C@H](CC1CCCC1)CN(O)C=O)C(=O)N1CCC(NCc2ccc(C#N)cc2)CC1 | 0.4 (≈ 0.761 µM) | 0.8 (≈ 1.52 µM) | 0.8 (≈ 1.52 µM) | 3.1 (≈ 5.9 µM) | – | – | inhibition [7]: 19%; Tmax [11]: 30 min; pIC50 [8]: 7.52; Vd [12]: 3.49 L/kg; bioavailability [13]: 103%; inhibition [14]: -6%; half-life [15]: 21.6 min; inhibition [9]: 77%; clearance [16]: 51.5 mL/min/kg; inhibition [10]: 54% |
| CC(C)(C)[C@H](NC(=O)[C@H](CC1CCCC1)CN(O)C=O)C(=O)N1CCC(NCc2ccc(F)cc2)CC1 | 0.4 (≈ 0.771 µM) | 3.1 (≈ 5.98 µM) | 0.4 (≈ 0.771 µM) | 6.3 (≈ 12.1 µM) | – | – | – |
| CN[C@@H](CC(C)C)C(=O)N[C@H]1C(=O)N[C@@H](CC(N)=O)C(=O)N[C@H]2C(=O)N[C@H]3C(=O)N[C@H](C(=O)N[C@@H](C(=O)O)c4cc(O)cc(O)c4-c4cc3ccc4O)[C@H](O)c3ccc(c(Cl)c3)Oc3cc2cc(c3O[C@H]2O[C@@H](CO)[C@H](O)[C@@H](O)[C@@H]2O[C@@H]2C[C@@](C)(N)[C@@H](O)[C@@H](C)O2)Oc2ccc(cc2Cl)[C@H]1O | 0.8 (≈ 0.552 µM) | > 50 | > 50 | 3.1 (≈ 2.14 µM) | > 50 | > 50 | – |
| CC(C)(C)[C@H](NC(=O)[C@H](CC1CCCC1)CN(O)C=O)C(=O)N1CCC(Nc2ccc3c(c2)OCO3)CC1 | 0.4 (≈ 0.754 µM) | 3.1 (≈ 5.84 µM) | 1.6 (≈ 3.02 µM) | 6.3 (≈ 11.9 µM) | > 50 | > 50 | – |
| CC(C)(C)[C@H](NC(=O)[C@H](CC1CCCC1)CN(O)C=O)C(=O)N1CCC(N)CC1 | 1.6 (≈ 3.9 µM) | 50 (≈ 122 µM) | > 50 | > 50 | > 50 | > 50 | – |
| CC(C)(C)[C@H](NC(=O)[C@H](CC1CCCC1)CN(O)C=O)C(=O)N1CCC(NCc2ccccc2)CC1 | 0.8 (≈ 1.6 µM) | 1.6 (≈ 3.2 µM) | 0.8 (≈ 1.6 µM) | 3.1 (≈ 6.19 µM) | > 50 | > 50 | – |
| CC(C)(C)[C@H](NC(=O)[C@H](CC1CCCC1)CN(O)C=O)C(=O)N1CCC(NCc2nc3ccccc3[nH]2)CC1 | 1.6 (≈ 2.96 µM) | 6.3 (≈ 11.7 µM) | 12.5 (≈ 23.1 µM) | 6.3 (≈ 11.7 µM) | > 50 | > 50 | – |
| CC(C)(C)[C@H](NC(=O)[C@H](CC1CCCC1)CN(O)C=O)C(=O)N1CCC(NCc2ccc3[nH]ccc3c2)CC1 | 0.8 (≈ 1.48 µM) | 3.1 (≈ 5.74 µM) | 6.3 (≈ 11.7 µM) | 6.3 (≈ 11.7 µM) | > 50 | > 50 | – |
| Cc1ccc(CNC2CCN(C(=O)[C@@H](NC(=O)[C@H](CC3CCCC3)CN(O)C=O)C(C)(C)C)CC2)cc1 | 0.4 (≈ 0.777 µM) | 3.1 (≈ 6.02 µM) | 0.4 (≈ 0.777 µM) | 6.3 (≈ 12.2 µM) | – | – | – |
| CC(=O)Nc1ccc(CNC2CCN(C(=O)[C@@H](NC(=O)[C@H](CC3CCCC3)CN(O)C=O)C(C)(C)C)CC2)cc1 | 1.6 (≈ 2.87 µM) | 12.5 (≈ 22.4 µM) | 25 (≈ 44.8 µM) | > 50 | – | – | – |
| CC(C)(C)[C@H](NC(=O)[C@H](CC1CCCC1)CN(O)C=O)C(=O)N1CCC(NC(=O)c2ccc(C#N)cc2)CC1 | – | – | – | – | – | – | Tmax [11]: 40.2 min; Vd [12]: 2.54 L/kg; bioavailability [13]: 55.5%; half-life [15]: 55.2 min; clearance [16]: 44 mL/min/kg |
| COC(=O)c1ccc(CNC2CCN(C(=O)[C@@H](NC(=O)[C@H](CC3CCCC3)CN(O)C=O)C(C)(C)C)CC2)cc1 | 0.8 (≈ 1.43 µM) | 6.3 (≈ 11.3 µM) | 3.1 (≈ 5.55 µM) | 12.5 (≈ 22.4 µM) | – | – | – |

Source: ChEMBL document CHEMBL3808332, “Identification of novel aminopiperidine derivatives for antibacterial activity against Gram-positive bacteria” (Bioorg Med Chem Lett, 2016)
